Here are results for 13 molecules from ChEMBL document CHEMBL1125601, “Comparative molecular field analysis of some clodronic acid esters” (J Med Chem, 1991).

The species entered for data set [1] is Rattus norvegicus. The experiment in a line: Bioavailability of compound was determined from urinary excretion data in rat, expressed as log. To be noted: in vivo. The class given is ADME, organism-based, Urine. The method, boiled down:
(§1)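 Sprague-Dawley male rats given clodronate esters at 100 μmol/kg orally and intravenously, three animals per dose level and route. Unchanged drug was measured by capillary GC with nitrogen-phosphorus detection. F = (cumulative oral urinary amount × iv dose)/(cumulative iv urinary amount × oral dose).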

The species named for data set [2] is Mus musculus. The experiment in a line: In vitro inhibition of bone resorption tested in mouse calvarial resorption assay by measuring release of 45Ca from labelled bones. The data set is classed as functional. Also noted: concentration or dose not given beside the values. The method, boiled down:
(§2)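 Mouse calvarial pieces prelabelled with 45Ca, cultured 72 h with PTH (10 nmol/l) plus ester at 100 μmol/l. Calcium release was measured and expressed as percent of control, the control being PTH-stimulated bones without bisphosphonate.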

Data set [3] is described as follows: Partition coefficient (logP). The class given is physicochemical. To be noted: octanol/water. In outline:
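Shake-flask partition: 200 mg ester dissolved in 4 mL pH 7.4 phosphate buffer or 1-octanol (each saturated with the other), the opposite phase (4 mL) added, shaken 1 h, left overnight, then centrifuged. Both phases were assayed by capillary GC with nitrogen-phosphorus detection.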

In data set [4] the test system is Rattus norvegicus. The experiment in a line: In vivo inhibition of bone resorption tested in rat resorption assay measured at dose of 150 umol/kg after iv administration.
The species named for data set [5] is Mus musculus. The experiment in a line: In vitro inhibition of bone resorption tested in mouse calvarial resorption assay by measuring release of 45Ca from labelled bones; expressed as logit inhibition resorption. The data set is classed as functional. In outline: as §2
For data set [6], the system named is Rattus norvegicus. Kind of data set: In vivo inhibition of bone resorption tested in rat resorption assay measured at dose of 150 umol/kg after iv administration, expressed as log.
Data set [7] in a line: Bioavailability in rat as ratio of unchanged drug excreted in the urine after p.o dosing to that following i.v. administration. The class given is ADME, organism-based. To be noted: po. In outline:
as §1

Data set [8] is filed under the species Mus musculus. Kind of data set: In vitro inhibition of bone resorption tested in mouse calvarial resorption assay by measuring release of 45Ca from labelled bones; expressed as logit inhibition response. The class given is functional. In outline:
as §2

Molecules are shown by their SMILES.

In general, Inhibition refers to the percentage by which the read-out fell short of the control. What is called logP is the decadic logarithm of the partition coefficient of the neutral form, usually between octanol and water. Broadly, the bioavailability is the share of a dose that reaches the circulation, judged against a reference dose that is usually intravenous. `CCOP(=O)(OCC)C(Cl)(Cl)P(=O)(OCC)OCC` displayed a Logit bioavailability in the data set listed under Rattus norvegicus [1] of 2.72. In addition, the Inhibition in the data set filed under Mus musculus [2] is 18.8%. The log partition coefficient (logP) in data set [3] (read-out: logP) was found to be 1.31. Further, the “Delta Ca” value with Rattus norvegicus [4] turned out to be 1.52 mM. The “Logit_p(conc)” value in the data set filed under Mus musculus [5] came out at 3.36. Also, the “Log 1/delta/Ca” value with Rattus norvegicus [6] was 2.81. Moreover, the bioavailability in data set [7] was 5%.
`CC(C)OP(=O)(OC(C)C)C(Cl)(Cl)P(=O)(OC(C)C)OC(C)C` came in with a Logit bioavailability in the data set filed under Rattus norvegicus [1] of 3.67. Besides, the Inhibition in the data set listed under Mus musculus [2] was found to be 17.5%. In addition, the log partition coefficient (logP) in data set [3] (read-out: logP) was found to be 2.89. The “Delta Ca” value in the data set with Rattus norvegicus [4] came out at 1.54 mM. The “Logit_p(conc)” value in the data set listed under Mus musculus [5] worked out at 3.32. For the same molecule, the “Log 1/delta/Ca” value with Rattus norvegicus [6] came to 2.81. Moreover, in data set [7], the bioavailability was 32.1%.
In the data set filed under Rattus norvegicus [1], `CC(C)OP(=O)(O)C(Cl)(Cl)P(=O)(O)O` displayed a Logit bioavailability of 2.57. Further, the Inhibition in the data set listed under Mus musculus [2] amounted to 11.8%. Moreover, in data set [3] (read-out: logP), the lipophilicity (logP) was -3.24. The “Delta Ca” value in the data set with Rattus norvegicus [4] is listed as 1.27 mM. Also, the “Logit_p(conc)” value in the data set listed under Mus musculus [5] is listed as 3.12. For the same molecule, in the data set on Rattus norvegicus [6], the “Log 1/delta/Ca” value is 2.9. In addition, in data set [7], the bioavailability stood at 3.6%.
Molecule `CCCCCCOP(=O)(O)C(Cl)(Cl)P(=O)(O)O` registered a Logit bioavailability in the data set listed under Rattus norvegicus [1] of 3.4. This molecule showed an Inhibition in the data set listed under Mus musculus [2] of 21.1%. Moreover, the logP in data set [3] (read-out: logP) was -2.75. The “Logit_p(conc)” value in the data set listed under Mus musculus [5] is on record as 3.42. Moreover, in data set [7], the bioavailability came to 17.9%.
In turn, `CC(C)OP(=O)(O)C(Cl)(Cl)P(=O)(O)OC(C)C` showed a Logit bioavailability in the data set listed under Rattus norvegicus [1] of 2.3. Also, the Inhibition in the data set listed under Mus musculus [2] was determined as 8%. In data set [3] (read-out: logP), the logP is -2.96. For the same molecule, the “Delta Ca” value in the data set with Rattus norvegicus [4] amounted to 1.09 mM. The “Logit_p(conc)” value in the data set filed under Mus musculus [5] was 2.93. Further, the “Log 1/delta/Ca” value in the data set with Rattus norvegicus [6] is reported as 2.96. The bioavailability in data set [7] worked out at 1.9%.
Turning to `CC(C)OP(=O)(OC(C)C)C(Cl)(Cl)P(=O)(O)O`, the Logit bioavailability in the data set listed under Rattus norvegicus [1] was determined as 3.19. In the data set listed under Mus musculus [2], the Inhibition came to 0.8%. In addition, the log partition coefficient (logP) in data set [3] (read-out: logP) is -3.56. Also, the “Delta Ca” value in the data set on Rattus norvegicus [4] was determined as 1.25 mM. The “Logit_p(conc)” value in the data set listed under Mus musculus [5] is 1.3. The “Log 1/delta/Ca” value in the data set on Rattus norvegicus [6] is reported as 2.9. Besides, the bioavailability in data set [7] stood at 13.6%.
Molecule `CCCCCCOP(=O)(O)C(Cl)(Cl)P(=O)(O)OCCCCCC` displayed a Logit bioavailability in the data set listed under Rattus norvegicus [1] of 3.65. Further, the Inhibition in the data set filed under Mus musculus [2] is 20.5%. The lipophilicity (logP) in data set [3] (read-out: logP) was -0.64. Besides, the “Delta Ca” value in the data set with Rattus norvegicus [4] turned out to be 1.43 mM. For the same molecule, the “Logit_p(conc)” value in the data set listed under Mus musculus [5] is listed as 3.41. In addition, the “Log 1/delta/Ca” value in the data set with Rattus norvegicus [6] was determined as 2.84. Besides, the bioavailability in data set [7] is 31%.
The molecule `CCOP(=O)(O)C(Cl)(Cl)P(=O)(O)O` registered a Logit bioavailability in the data set filed under Rattus norvegicus [1] of 3.79. Moreover, the logP in data set [3] is -5.44. The “Delta Ca” value in the data set with Rattus norvegicus [4] came to 0.77 mM. The Inhibition in the data set listed under Mus musculus [5] is 15.4%. Moreover, the “Logit_p(conc)” value in the data set filed under Mus musculus [8] turned out to be 3.26. Moreover, the “Log 1/delta/Ca” value in the data set with Rattus norvegicus [6] was 3.11. The bioavailability in data set [7] came to 37.9%.
`CCCCCCOP(=O)(OCCCCCC)C(Cl)(Cl)P(=O)(O)O` registered a Logit bioavailability in the data set filed under Rattus norvegicus [1] of 2.91. In the data set filed under Mus musculus [2], this molecule came in with an Inhibition of 15.1%. Besides, the logP in data set [3] (read-out: logP) is -0.15. Moreover, the “Delta Ca” value in the data set on Rattus norvegicus [4] amounted to 0.93 mM. Besides, the “Logit_p(conc)” value in the data set listed under Mus musculus [5] is listed as 3.25. Besides, in the data set on Rattus norvegicus [6], the “Log 1/delta/Ca” value was determined as 3.03. For the same molecule, the bioavailability in data set [7] amounted to 7.6%.
`CC(C)OP(=O)(O)C(Cl)(Cl)P(=O)(OC(C)C)OC(C)C` registered a Logit bioavailability in the data set filed under Rattus norvegicus [1] of 2.28. For the same molecule, the Inhibition in the data set filed under Mus musculus [2] is recorded as 7.4%. Besides, in data set [3] (read-out: logP), the logP was -0.95. The “Delta Ca” value in the data set on Rattus norvegicus [4] stood at 1.51 mM. Moreover, the “Logit_p(conc)” value in the data set listed under Mus musculus [5] was determined as 2.9. Also, the “Log 1/delta/Ca” value in the data set on Rattus norvegicus [6] was determined as 2.82. Besides, the bioavailability in data set [7] is 1.9%.
The molecule `CCCCCCOP(=O)(O)C(Cl)(Cl)P(=O)(OCCCCCC)OCCCCCC` registered an Inhibition in the data set listed under Mus musculus [2] of 58%. Also, the logP in data set [3] (read-out: logP) amounted to 4.89. Also, in the data set filed under Mus musculus [5], the “Logit_p(conc)” value worked out at 4.31.
Take `CCOP(=O)(O)C(Cl)(Cl)P(=O)(O)OCC`: the Logit bioavailability in the data set listed under Rattus norvegicus [1] is 3.71. This molecule also displayed an Inhibition in the data set filed under Mus musculus [2] of 12.3%. Besides, in data set [3] (read-out: logP), the logP was -3.96. The “Delta Ca” value in the data set on Rattus norvegicus [4] was determined as 1.05 mM. Moreover, the “Logit_p(conc)” value in the data set filed under Mus musculus [5] is listed as 3.15. For the same molecule, the “Log 1/delta/Ca” value with Rattus norvegicus [6] stood at 2.98. Also, the bioavailability in data set [7] was found to be 34%.
Molecule `CCOP(=O)(O)C(Cl)(Cl)P(=O)(OCC)OCC` showed a Logit bioavailability in the data set filed under Rattus norvegicus [1] of 2.88. The molecule also came in with an Inhibition in the data set listed under Mus musculus [2] of 14.7%. In data set [3] (read-out: logP), the logP is -2.37. In the data set on Rattus norvegicus [4], the “Delta Ca” value is 0.7 mM. In addition, the “Logit_p(conc)” value in the data set listed under Mus musculus [5] was 3.23. In addition, the “Log 1/delta/Ca” value in the data set with Rattus norvegicus [6] came to 3.15. Besides, the bioavailability in data set [7] is 7%.
